According to ChEMBL document CHEMBL3774321, “Systematic diversification of benzylidene heterocycles yields novel inhibitor scaffolds selective for Dyrk1A, Clk1 and CK2” (Eur J Med Chem, 2016):
Active and inactive are the calls of the source. No cut-off for these calls is given here.

Tests used:
[1] = biological target: T1, Myosin light chain kinase 2, skeletal/cardiac muscle (Homo sapiens, UniProt Q9H1R3); assay: Inhibition of full length recombinant human N-terminal GST-tagged MLCK expressed in baculovirus expression system at 5 uM by lantha screen kinase binding assay relative to control
How it was run: (§1)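 Binding-displacement format: the compound competes with an Alexa Fluor-conjugated tracer for binding to the kinase ATP site, rather than a peptide phosphorylation read-out.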

[2] = biological target: Casein kinase I isoform gamma-3 (Homo sapiens) (UniProt Q9Y6M4); assay: Inhibition of full length recombinant human GST-tagged CSNK1G3 expressed in baculovirus expression system at 5 uM by lantha screen kinase binding assay relative to control
[3] = Growth inhibition of human U87MG cells after 4 days by MTT assay; format: functional, cell-based, U-87MG ATCC; conditions: U-87 MG, 96 h
[4] = biological target: Serine/threonine-protein kinase haspin (Homo sapiens, UniProt Q8TF76); assay: Inhibition of Haspin (unknown origin)
How it was run: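 Calculated from means of duplicates differing by less than 7%.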

[5] = biological target: Phosphatidylinositol 4-phosphate 3-kinase C2 domain-containing subunit beta (Homo sapiens) (UniProt O00750); assay: Inhibition of PI3K-C2beta (unknown origin) at 1 uM relative to control
How it was run: (§2)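 Single-point screen at 1 μM compound. Percent inhibition is the mean of two separate measurements, each run in duplicate.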

[6] = biological target: Phosphatidylinositol 4,5-bisphosphate 3-kinase catalytic subunit delta isoform (Homo sapiens, UniProt O00329); assay: Inhibition of PI3K p110delta (unknown origin)
[7] = biological target: Phosphatidylinositol 4,5-bisphosphate 3-kinase catalytic subunit gamma isoform (Homo sapiens, UniProt P48736); assay: Inhibition of PI3K p110gamma (unknown origin) at 1 uM relative to control; how it was run: as §2
[8] = biological target: Dual specificity protein kinase CLK2 (Homo sapiens) (UniProt P49760); assay: Inhibition of recombinant human GST-tagged CLK2 expressed in baculovirus expression system at 5 uM by lantha screen kinase binding assay relative to control; how it was run: as §1
[9] = biological target: Dual specificity protein kinase CLK3 (Homo sapiens, UniProt P49761); assay: Inhibition of recombinant human GST-tagged CLK3 expressed in baculovirus expression system at 5 uM by lantha screen kinase binding assay relative to control; how it was run: as §1
[10] = biological target: Dual specificity protein kinase CLK4 (Homo sapiens, UniProt Q9HAZ1); assay: Inhibition of full length recombinant human GST-tagged CLK4 expressed in baculovirus expression system by lantha screen kinase binding assay
How it was run: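 LanthaScreen binding format: test compound competes with an Alexa Fluor-conjugated tracer for the ATP site. IC50 derived from this displacement, not from peptide phosphorylation.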

[11] = biological target: Mitogen-activated protein kinase 14 (Homo sapiens) (UniProt Q16539); assay: Inhibition of full length recombinant human GST-tagged MAPK14 expressed in Escherichia coli at 5 uM by lantha screen kinase binding assay relative to control
[12] = biological target: T2, Phosphatidylinositol 4,5-bisphosphate 3-kinase catalytic subunit delta isoform (Homo sapiens) (UniProt O00329); conditions: 1 uM
T2 sequence (whole entry): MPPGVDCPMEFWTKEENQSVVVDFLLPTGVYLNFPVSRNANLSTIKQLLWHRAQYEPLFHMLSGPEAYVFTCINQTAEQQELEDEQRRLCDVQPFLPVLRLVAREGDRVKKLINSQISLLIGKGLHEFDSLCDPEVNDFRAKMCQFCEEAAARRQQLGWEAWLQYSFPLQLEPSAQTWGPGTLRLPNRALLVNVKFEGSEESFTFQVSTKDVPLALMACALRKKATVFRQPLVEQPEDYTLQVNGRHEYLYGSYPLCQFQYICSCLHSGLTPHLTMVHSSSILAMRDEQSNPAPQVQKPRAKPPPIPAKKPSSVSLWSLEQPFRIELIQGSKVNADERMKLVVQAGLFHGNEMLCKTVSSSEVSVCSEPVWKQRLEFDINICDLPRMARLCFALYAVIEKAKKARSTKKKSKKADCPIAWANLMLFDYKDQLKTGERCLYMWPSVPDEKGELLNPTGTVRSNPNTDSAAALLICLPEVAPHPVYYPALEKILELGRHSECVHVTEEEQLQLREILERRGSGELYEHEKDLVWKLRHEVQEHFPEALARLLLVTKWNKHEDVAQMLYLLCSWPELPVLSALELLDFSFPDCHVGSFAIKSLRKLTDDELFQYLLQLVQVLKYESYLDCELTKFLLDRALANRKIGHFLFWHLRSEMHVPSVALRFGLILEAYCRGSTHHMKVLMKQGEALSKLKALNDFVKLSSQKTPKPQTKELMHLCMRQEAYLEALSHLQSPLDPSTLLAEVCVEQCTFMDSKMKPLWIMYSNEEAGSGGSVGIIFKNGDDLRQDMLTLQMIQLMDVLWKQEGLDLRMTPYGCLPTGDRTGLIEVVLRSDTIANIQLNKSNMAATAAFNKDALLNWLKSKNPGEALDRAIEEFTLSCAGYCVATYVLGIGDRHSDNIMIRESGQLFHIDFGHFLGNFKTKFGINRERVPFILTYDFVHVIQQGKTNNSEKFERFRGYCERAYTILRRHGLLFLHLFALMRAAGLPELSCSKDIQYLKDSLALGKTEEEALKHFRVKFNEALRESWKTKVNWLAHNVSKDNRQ

[13] = biological target: Calcium/calmodulin-dependent protein kinase type II subunit alpha (Homo sapiens) (UniProt Q9UQM7); assay: Inhibition of full length recombinant human His-tagged CAMK2A expressed in baculovirus expression system at 1 uM by lantha screen kinase binding assay relative to control
[14] = biological target: T1, Myosin light chain kinase 2, skeletal/cardiac muscle; assay: Inhibition of full length recombinant human N-terminal GST-tagged MLCK expressed in baculovirus expression system at 1 uM by lantha screen kinase binding assay relative to control; how it was run: as §1
[15] = biological target: Receptor-interacting serine/threonine-protein kinase 2 (Homo sapiens) (UniProt O43353); assay: Inhibition of recombinant human His-tagged RIPK2 expressed in baculovirus expression system at 1 uM by lantha screen kinase binding assay relative to control; how it was run: as §1
[16] = biological target: Proto-oncogene tyrosine-protein kinase ROS (Homo sapiens) (UniProt P08922); assay: Inhibition of recombinant human GST-tagged ROS1 expressed in baculovirus expression system at 1 uM by lantha screen kinase binding assay relative to control; how it was run: as §1
[17] = biological target: Mitogen-activated protein kinase 14 (Homo sapiens) (UniProt Q16539); assay: Inhibition of full length recombinant human GST-tagged MAPK14 expressed in Escherichia coli at 1 uM by lantha screen kinase binding assay relative to control
Plasma = assay: Metabolic stability in rat plasma assessed as drug degradation at 1 uM after 120 mins by LC-MS/MS analysis; format: ADME, cell-free; conditions: 2 h
How it was run: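 Compound (1 µM) in pooled heparinised rat plasma at 37 °C, sampled at 0, 5, 15, 30, 60 and 120 min. Reaction stopped with 5 volumes of cold acetonitrile containing internal standard. Remaining compound was measured by LC-MS/MS; means of two experiments.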

[18] = biological target: Phosphatidylinositol 4-phosphate 3-kinase C2 domain-containing subunit beta (Homo sapiens) (UniProt O00750); assay: Inhibition of PI3K-C2beta (unknown origin) at 5 uM relative to control
[19] = biological target: Phosphatidylinositol 4,5-bisphosphate 3-kinase catalytic subunit alpha isoform (Homo sapiens, UniProt P42336); assay: Inhibition of PI3K p110alpha (unknown origin) at 5 uM relative to control
[20] = biological target: T2, Phosphatidylinositol 4,5-bisphosphate 3-kinase catalytic subunit delta isoform (Homo sapiens); assay: Inhibition of PI3K p110delta (unknown origin) at 5 uM relative to control

Phosphatidylinositol 4-phosphate 3-kinase C2 domain-containing subunit beta (Homo sapiens), sequence (O00750 whole entry, the tested form may be a part, canonical isoform): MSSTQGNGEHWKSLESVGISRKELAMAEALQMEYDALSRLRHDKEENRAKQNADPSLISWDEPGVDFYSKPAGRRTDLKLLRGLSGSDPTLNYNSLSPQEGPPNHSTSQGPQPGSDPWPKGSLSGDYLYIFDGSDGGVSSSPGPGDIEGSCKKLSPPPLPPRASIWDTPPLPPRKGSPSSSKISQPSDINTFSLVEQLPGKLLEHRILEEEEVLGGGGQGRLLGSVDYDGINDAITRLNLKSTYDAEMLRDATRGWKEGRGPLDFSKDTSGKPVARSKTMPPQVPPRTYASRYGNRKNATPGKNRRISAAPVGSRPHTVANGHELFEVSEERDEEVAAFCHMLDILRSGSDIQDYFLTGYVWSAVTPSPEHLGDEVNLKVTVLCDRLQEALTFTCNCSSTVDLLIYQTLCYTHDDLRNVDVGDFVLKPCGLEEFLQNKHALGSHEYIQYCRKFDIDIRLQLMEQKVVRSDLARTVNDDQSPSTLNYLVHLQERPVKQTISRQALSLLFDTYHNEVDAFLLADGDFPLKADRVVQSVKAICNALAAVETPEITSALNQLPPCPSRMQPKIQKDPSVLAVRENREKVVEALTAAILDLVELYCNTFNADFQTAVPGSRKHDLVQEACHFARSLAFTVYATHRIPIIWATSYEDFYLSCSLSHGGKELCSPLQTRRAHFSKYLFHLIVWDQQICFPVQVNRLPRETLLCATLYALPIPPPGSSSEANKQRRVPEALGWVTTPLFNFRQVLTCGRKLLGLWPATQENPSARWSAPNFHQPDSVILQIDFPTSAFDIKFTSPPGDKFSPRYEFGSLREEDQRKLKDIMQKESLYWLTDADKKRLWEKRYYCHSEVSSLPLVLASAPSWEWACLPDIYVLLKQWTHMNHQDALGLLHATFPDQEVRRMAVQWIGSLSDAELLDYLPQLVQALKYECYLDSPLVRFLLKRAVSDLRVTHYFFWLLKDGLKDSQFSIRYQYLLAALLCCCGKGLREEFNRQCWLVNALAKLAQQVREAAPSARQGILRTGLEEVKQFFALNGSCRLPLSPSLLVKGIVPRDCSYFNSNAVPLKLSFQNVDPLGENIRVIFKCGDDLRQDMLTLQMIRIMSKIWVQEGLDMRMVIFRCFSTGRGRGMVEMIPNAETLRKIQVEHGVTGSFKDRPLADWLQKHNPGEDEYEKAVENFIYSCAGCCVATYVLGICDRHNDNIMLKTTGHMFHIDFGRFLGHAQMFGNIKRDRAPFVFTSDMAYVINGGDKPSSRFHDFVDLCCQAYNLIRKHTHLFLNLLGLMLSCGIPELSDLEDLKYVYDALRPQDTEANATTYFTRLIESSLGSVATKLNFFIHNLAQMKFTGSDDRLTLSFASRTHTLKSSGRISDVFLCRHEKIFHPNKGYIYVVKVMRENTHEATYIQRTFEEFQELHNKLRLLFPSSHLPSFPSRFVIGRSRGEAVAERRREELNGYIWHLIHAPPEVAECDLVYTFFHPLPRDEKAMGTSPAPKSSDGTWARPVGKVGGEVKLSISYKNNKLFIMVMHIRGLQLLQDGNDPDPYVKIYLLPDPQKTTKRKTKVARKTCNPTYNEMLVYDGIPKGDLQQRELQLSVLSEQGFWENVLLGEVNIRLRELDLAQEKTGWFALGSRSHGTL
Serine/threonine-protein kinase haspin, sequence (Q8TF76 whole entry): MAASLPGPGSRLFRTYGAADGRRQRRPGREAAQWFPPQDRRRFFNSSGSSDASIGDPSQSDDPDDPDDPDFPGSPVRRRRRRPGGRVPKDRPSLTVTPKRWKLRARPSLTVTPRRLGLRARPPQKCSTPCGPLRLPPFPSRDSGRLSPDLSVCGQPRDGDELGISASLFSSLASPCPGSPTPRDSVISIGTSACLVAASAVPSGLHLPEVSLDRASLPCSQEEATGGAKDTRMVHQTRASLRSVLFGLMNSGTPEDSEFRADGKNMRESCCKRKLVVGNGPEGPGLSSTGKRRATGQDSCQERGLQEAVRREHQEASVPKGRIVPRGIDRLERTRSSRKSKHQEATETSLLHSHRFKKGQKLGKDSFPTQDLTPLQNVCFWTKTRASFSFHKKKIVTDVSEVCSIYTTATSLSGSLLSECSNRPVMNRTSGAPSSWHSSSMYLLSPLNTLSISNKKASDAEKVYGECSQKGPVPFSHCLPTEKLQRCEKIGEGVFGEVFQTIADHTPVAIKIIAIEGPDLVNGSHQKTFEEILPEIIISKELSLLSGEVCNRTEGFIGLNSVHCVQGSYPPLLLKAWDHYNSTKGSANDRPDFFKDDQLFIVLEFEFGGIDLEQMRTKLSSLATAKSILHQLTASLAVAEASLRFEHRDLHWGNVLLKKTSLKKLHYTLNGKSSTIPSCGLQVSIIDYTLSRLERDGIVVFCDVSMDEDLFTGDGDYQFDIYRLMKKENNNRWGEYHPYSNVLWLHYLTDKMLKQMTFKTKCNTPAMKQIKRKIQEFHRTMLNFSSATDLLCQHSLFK
Phosphatidylinositol 4,5-bisphosphate 3-kinase catalytic subunit gamma isoform, sequence (P48736 whole entry, looked up, canonical isoform): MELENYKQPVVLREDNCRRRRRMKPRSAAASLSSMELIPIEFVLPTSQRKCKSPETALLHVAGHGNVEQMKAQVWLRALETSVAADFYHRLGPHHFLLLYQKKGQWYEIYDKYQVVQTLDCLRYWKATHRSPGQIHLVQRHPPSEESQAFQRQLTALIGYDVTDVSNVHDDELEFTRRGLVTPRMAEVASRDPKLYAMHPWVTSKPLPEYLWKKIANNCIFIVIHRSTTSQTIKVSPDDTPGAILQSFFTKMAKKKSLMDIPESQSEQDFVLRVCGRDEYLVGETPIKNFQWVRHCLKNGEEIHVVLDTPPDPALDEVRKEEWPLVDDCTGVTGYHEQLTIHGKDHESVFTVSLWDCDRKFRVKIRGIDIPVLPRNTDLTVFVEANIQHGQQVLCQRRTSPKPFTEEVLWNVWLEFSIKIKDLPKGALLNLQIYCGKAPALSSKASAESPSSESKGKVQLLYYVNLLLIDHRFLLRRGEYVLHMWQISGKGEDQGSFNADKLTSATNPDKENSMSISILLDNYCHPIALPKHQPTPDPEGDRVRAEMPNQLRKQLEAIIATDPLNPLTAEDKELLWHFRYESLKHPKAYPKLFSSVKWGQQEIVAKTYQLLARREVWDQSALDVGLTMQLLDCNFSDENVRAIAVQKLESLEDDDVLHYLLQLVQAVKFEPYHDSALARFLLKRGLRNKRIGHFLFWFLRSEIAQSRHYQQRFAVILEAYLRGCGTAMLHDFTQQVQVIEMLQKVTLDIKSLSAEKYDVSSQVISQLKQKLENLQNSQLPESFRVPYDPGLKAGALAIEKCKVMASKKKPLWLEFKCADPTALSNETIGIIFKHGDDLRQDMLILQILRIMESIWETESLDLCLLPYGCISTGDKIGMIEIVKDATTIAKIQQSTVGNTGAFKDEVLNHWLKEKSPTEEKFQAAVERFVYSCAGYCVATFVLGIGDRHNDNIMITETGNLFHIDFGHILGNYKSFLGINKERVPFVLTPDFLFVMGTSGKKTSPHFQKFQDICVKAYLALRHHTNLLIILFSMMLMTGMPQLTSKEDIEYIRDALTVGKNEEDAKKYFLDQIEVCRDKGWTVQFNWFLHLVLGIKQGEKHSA
Mitogen-activated protein kinase 14 (Homo sapiens), sequence (Q16539 whole entry, canonical isoform): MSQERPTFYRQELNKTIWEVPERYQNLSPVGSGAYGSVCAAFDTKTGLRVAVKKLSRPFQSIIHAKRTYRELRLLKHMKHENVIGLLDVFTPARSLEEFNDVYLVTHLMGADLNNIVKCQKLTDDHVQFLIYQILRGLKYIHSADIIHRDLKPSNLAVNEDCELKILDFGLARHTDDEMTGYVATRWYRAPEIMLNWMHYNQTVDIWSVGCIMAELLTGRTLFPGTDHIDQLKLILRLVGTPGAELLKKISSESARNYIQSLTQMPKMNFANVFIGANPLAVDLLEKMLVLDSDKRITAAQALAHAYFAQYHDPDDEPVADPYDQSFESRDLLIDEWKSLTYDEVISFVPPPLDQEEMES
T1 sequence (Q9H1R3 whole entry): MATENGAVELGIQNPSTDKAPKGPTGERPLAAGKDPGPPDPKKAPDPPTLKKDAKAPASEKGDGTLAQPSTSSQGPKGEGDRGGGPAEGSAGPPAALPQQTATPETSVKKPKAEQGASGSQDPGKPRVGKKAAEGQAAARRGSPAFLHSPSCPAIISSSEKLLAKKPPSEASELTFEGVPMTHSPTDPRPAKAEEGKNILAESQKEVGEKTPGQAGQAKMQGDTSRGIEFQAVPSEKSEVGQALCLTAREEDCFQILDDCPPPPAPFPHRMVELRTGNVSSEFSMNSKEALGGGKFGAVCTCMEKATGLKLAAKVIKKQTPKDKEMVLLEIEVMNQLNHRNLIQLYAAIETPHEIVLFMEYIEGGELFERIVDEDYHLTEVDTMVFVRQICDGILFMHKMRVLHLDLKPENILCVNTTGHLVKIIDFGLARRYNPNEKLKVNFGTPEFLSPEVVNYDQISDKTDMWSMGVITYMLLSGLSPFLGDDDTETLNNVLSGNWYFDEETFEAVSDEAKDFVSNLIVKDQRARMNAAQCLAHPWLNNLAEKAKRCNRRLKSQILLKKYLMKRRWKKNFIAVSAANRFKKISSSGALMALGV
Dual specificity protein kinase CLK4, sequence (Q9HAZ1 whole entry): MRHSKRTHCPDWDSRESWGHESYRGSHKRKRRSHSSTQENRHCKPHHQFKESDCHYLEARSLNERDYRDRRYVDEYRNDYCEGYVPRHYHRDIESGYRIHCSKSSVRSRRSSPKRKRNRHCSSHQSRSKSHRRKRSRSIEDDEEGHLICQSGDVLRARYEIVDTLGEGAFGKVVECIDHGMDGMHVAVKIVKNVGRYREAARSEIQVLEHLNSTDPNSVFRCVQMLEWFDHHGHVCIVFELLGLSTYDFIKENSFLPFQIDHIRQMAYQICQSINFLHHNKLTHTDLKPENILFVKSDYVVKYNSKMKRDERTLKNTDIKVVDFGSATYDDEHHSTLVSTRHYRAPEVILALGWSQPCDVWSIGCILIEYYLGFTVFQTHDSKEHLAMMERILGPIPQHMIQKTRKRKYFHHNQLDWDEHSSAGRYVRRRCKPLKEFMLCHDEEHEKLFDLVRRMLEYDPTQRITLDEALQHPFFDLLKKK

IC50 [4] | inhibition [5] | IC50 [6] | inhibition [7] | IC50 [10] | inhibition [12] | inhibition [18] | inhibition [19] | inhibition [20] | Compound | IC50 [3] | further results
255 nM | 56% | 12.4 nM | 97% | 31.8 nM | 90% |  |  |  | O=C1NC(=S)S/C1=C\c1ccc2ncsc2c1 | 560 nM | inhibition [1]: 12%; inhibition [2]: inactive; inhibition [8]: 65%; inhibition [9]: 44%; inhibition [11]: inactive
259 nM | 62% | 16.1 nM | 97% | 17.8 nM | 97% |  |  |  | O=C1NC(=S)S/C1=C\c1ccc2ncccc2c1 | 200 nM | inhibition [13]: 7%; inhibition [14]: 89%; inhibition [15]: 83%; inhibition [16]: 5%; inhibition [17]: 6%
 |  |  |  |  |  | 8% | 84% | 73% | CC1C/C(=C\c2ccc3c(c2)CCO3)C(=O)O1 (stereo unspecified) |  | Stability (Plasma): Stable
 |  |  |  |  |  | 13% | 90% | 77% | O=C1OCC/C1=C\c1ccc2ncsc2c1 |  | 
